Values after ≈ are worked out from the molar mass of the structure shown.
Columns and labels:
[1] = biological target: T1, Bifunctional epoxide hydrolase 2 (Homo sapiens, UniProt P34913); test: Inhibitory concentration against human soluble epoxide hydrolase (sEH) at 0.24 uM
T1 sequence (P34913 whole entry): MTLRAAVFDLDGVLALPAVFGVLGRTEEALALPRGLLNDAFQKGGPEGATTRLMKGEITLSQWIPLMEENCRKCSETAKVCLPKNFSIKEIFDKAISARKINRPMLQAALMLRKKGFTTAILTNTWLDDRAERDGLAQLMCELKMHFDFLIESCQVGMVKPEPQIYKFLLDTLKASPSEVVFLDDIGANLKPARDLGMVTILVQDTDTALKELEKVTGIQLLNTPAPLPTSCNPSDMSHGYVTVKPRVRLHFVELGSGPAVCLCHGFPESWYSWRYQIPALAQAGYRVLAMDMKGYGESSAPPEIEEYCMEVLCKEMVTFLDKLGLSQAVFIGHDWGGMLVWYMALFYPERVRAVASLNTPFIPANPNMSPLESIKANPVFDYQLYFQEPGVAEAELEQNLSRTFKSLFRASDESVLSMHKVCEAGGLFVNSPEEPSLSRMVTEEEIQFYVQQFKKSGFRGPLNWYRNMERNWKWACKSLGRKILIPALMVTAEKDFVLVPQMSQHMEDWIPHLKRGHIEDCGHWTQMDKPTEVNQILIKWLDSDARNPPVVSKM

[2] = biological target: T2, Bifunctional epoxide hydrolase 2 (Mus musculus, UniProt P34914); test: Inhibitory concentration against mouse soluble epoxide hydrolase (sEH) at 0.12 uM
T2 sequence (P34914 whole entry): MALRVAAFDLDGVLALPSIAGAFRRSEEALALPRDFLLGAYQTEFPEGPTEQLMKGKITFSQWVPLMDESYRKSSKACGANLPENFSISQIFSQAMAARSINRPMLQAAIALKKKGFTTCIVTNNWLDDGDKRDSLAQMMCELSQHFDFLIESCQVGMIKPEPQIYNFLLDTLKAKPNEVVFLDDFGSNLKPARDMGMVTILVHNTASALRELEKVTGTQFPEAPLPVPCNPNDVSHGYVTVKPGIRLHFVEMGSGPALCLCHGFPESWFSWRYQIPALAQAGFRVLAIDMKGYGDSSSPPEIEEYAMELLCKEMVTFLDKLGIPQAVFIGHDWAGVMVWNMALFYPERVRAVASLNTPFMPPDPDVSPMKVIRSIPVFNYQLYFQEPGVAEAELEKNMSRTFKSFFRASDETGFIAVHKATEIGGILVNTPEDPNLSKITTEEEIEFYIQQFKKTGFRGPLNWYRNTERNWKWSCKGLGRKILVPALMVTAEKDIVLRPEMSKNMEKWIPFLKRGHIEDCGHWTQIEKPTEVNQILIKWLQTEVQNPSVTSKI
Summary of the method: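 Recombinant murine enzyme, baculovirus-expressed, affinity-purified (≥97% pure). 0.12 μM enzyme preincubated with inhibitor 5 min at 30 °C in 0.1 M sodium phosphate pH 7.4 with 0.1 mg/mL BSA. Racemic 4-nitrophenyl-trans-2,3-epoxy-3-phenylpropyl carbonate added at 40 μM. 4-Nitrophenolate formation read at 405 nm over 1 min, 30 °C. Run in triplicate. IC50 regressed from ≥5 points, at least two on each side in the linear region.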

[3] = Solubility in sodium phosphate buffer 0.1M, pH 7.4 at 25 +/-1.5 degree C; format: physicochemical; conditions: read-out: S
Summary of the method: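 Excess solid added to 0.1 M sodium phosphate pH 7.4 at 25 ± 1.5 °C. Suspension equilibrated by 1 h sonication, then 24 h shaking. Centrifuged 5 min at 200g. Absolute amount of dissolved compound then calculated.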

[4] = Partition coefficient (logP); format: physicochemical; conditions: octanol/water
Summary of the method: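 Calculated, not measured: Crippen's method estimate.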

Row | IC50 [1] [µM] | IC50 [2] [µM] | solubility [3] [µg/mL] | logP ([4]; read-out: logP) | logP [4] | SMILES
1 | 6.2 |  |  |  |  | COc1ccc(NC(=O)CC2CCCCC2)cc1
2 | > 100 | > 100 |  |  |  | CCCCCOC(=O)CCCNC(=O)Oc1cccc(Cl)c1
3 | > 100 | > 100 |  |  |  | CCCCCOC(=O)CCCOC(=O)Cc1cccc(Cl)c1
4 | 0.11 |  | 0.5 (≈ 1.49 µM) | 4.76 |  | CCCCCCCCCCNC(=O)NC12CC3CC(CC(C3)C1)C2
5 | 25.2 | 17.4 |  |  |  | CCCCCOC(=O)CCCOC(=O)Nc1cccc(Cl)c1

Second part, the compound before the results:

Row | SMILES | IC50 [1] [µM] | IC50 [2] [µM] | solubility [3] [µg/mL] | logP ([4]; read-out: logP) | logP [4]
6 | CCCCCCC(O)CCCNC(=O)NC12CC3CC(CC(C3)C1)C2 (configuration not stated) | 0.13 | 0.05 |  |  | 
7 | CCCCCCCCCCNC(=O)CC12CC3CC(CC(C3)C1)C2 |  |  | 0.32 (≈ 0.959 µM) | 5.64 | 
8 | O=C(Cc1ccccc1CO)NC1CCCCC1 | > 100 | > 100 |  |  | 
9 | CCCCCOC(=O)CCCOC(=O)Oc1cccc(Cl)c1 | > 100 | > 100 |  |  | 
10 | O=C(CC1CCCCC1)Nc1ccccc1CO | > 100 | > 100 |  |  | 
11 | CCCCCOC(=O)CCCCC(=O)NC12CC3CC(CC(C3)C1)C2 |  |  | 15.1 (≈ 43.2 µM) | 3.53 | 
12 | CCCCCOC(=O)CCCNC(=O)CC12CC3CC(CC(C3)C1)C2 |  |  | 17.4 (≈ 49.8 µM) | 3.66 | 
13 | CCCCCCCCCCCC(=O)NC12CC3CC(CC(C3)C1)C2 |  |  | 0.42 (≈ 1.26 µM) | 5.52 | 
14 | O=C(Nc1ccccc1CO)NC1CCCCC1 | > 100 | > 100 |  |  | 
15 | CCCCCOC(=O)CCCNC(=O)C12CC3CC(CC(C3)C1)C2 | 9.4 | 2.8 |  |  | 
16 | CCCCCOC(=O)CCCNC(=O)NC12CC3CC(CC(C3)C1)C2 |  |  | 1.44 (≈ 4.11 µM) |  | 2.77
